Assay results as given in ChEMBL document CHEMBL2169798, “Discovery of a Plasmodium falciparum glucose-6-phosphate dehydrogenase 6-phosphogluconolactonase inhibitor (R,Z)-N-((1-ethylpyrrolidin-2-yl)methyl)-2-(2-fluorobenzylidene)-3-oxo-3,4-dihydro-2H-benzo[b][1,4]thiazine-6-carboxamide (ML276) that reduces parasite growth in vitro” (J Med Chem, 2012).
≈ marks a conversion by molar mass, not a printed value. Calls of active or inactive are those of the source. The calls are words filed in the database; no cut-off is given here.

Key:
[1] = Drug degradation in PBS buffer assessed as compound depletion at pH 7.4 after 30 mins by RP-LCMS analysis in presence of glutathione; assay type: physicochemical; conditions: pH 7.4, 0.5 h
In short: (§1)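 Compound from a 1 mM DMSO stock, final 10 μM with 1% DMSO, in PBS pH 7.4 with 5 equivalents glutathione (from a 10 mM PBS stock), shaken in capped glass vials at 23 °C. Aliquots were analysed by RP-HPLC-MS on a C18 column at 0, 0.5, 1, 2, 4, 6, 18 and […]. Percent remaining versus 0 h was taken from peak AUC.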

[2] = Chemical stability in PBS buffer at pH 7.4 at 10 uM up to 18 hrs by RP-LCMS analysis in presence of glutathione; assay type: physicochemical; conditions: pH 7.4, 18 h; in short: as §1
[3] = Drug degradation in PBS buffer assessed as compound depletion at pH 7.4 after 24 hrs by RP-LCMS analysis in presence of glutathione; assay type: physicochemical; conditions: PBS buffer with glutathione, read-out: Drug metabolism; in short: as §1
[4] = Permeability of the compound at donor pH 5 by PAMPA; assay type: ADME
[5] = Aqueous solubility in PBS buffer at pH 7.4; assay type: physicochemical
Plasma [6] = experiment: Plasma protein binding in mouse at 10 uM; assay type: ADME, cell-free
[7] = target: Glucose-6-phosphate 1-dehydrogenase (Homo sapiens, UniProt P11413); experiment: Inhibition of human glucose-6-phosphate dehydrogenase after 90 mins by resazurin/diaphorasecoupled assay
Sequence of Glucose-6-phosphate 1-dehydrogenase (Homo sapiens, UniProt P11413) (P11413 whole entry): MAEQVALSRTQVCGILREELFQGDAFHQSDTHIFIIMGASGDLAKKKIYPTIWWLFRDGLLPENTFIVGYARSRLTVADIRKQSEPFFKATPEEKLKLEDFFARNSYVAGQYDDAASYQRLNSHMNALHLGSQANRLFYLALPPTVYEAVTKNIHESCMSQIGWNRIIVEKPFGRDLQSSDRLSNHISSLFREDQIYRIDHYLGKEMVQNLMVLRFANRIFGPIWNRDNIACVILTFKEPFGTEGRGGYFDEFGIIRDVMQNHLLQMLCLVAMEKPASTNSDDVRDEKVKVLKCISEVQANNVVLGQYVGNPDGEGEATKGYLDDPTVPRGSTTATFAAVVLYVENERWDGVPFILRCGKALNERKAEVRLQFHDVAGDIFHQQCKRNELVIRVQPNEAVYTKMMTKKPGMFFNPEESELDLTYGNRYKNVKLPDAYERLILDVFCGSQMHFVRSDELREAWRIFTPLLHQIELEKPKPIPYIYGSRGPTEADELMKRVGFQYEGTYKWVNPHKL
In short: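 Dose response with a top final concentration of […] and 0.8% final DMSO, in 50 mM Tris pH 7.5, 0.005% Tween 20 and 1 mg/mL BSA. The enzyme solution held 0.05 μg/mL hG6PD. The substrate solution held 0.64 mM G6P, 12 μM NADP+, 6.6 mM MgCl2, 2 U/mL diaphorase and 0.28 mM resazurin.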

Plasmodium falciparum [8] = experiment: Antimalarial activity against chloroquine-sensitive Plasmodium falciparum 3D7 cells assessed as Plasmodium falciparum growth inhibition after 72 hrs by isotopic drug sensitivity assay; assay type: functional, organism-based; conditions: 3D7, 72 h
In short: (§2)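 Infected RBCs plated at 0.25% parasitemia (>70% rings), 1.25% hematocrit, hypoxanthine-free medium; serial compound concentrations, chloroquine control. 48 h incubation, then 0.5 μCi 3H-hypoxanthine for another 24 h. Cells harvested on glass fibre filters, radioactivity counted as growth measure. IC50 by non-linear regression; run twice, each in triplicate.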

[9] = Blood brain barrier permeability of the compound at pH 7.4 by PAMPA; assay type: ADME
Plasmodium falciparum [10] = experiment: Competitive inhibition of Plasmodium falciparum glucose-6-phosphate dehydrogenase-6-phosphogluconolactonase using glucose-6-phosphate as substrate by Lineweaver-Burk plot analysis
In short: (§3)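 PfGluPho at 0.2 μg/mL final, with 0.005% Tween 20, 3.3 mM MgCl2, 1 mM TCEP and 0.05 M Tris. G6P was varied at 5 μM NADP+; NADP+ was varied at 25 μM G6P. Compound was titrated at the same time. NADPH fluorescence (ex340/em460) was followed for 10 min and initial slopes taken. Lineweaver-Burk plots gave Km and Vmax, and α came from a rate equation.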

Liver microsomes = experiment: Stability in human liver microsomes assessed as compound remaining after 1 hr; assay type: ADME, Microsome
Liver = experiment: Stability in mouse liver microsomes assessed as compound remaining after 1 hr; assay type: ADME, Microsome
[11] = Permeability of the compound at donor pH 6.2 by PAMPA; assay type: ADME
Plasma [12] = experiment: Plasma protein binding in human at 10 uM; assay type: ADME, cell-free
Plasma [13] = experiment: Plasma protein binding in human at 1 uM; assay type: ADME, cell-free
Plasma [14] = experiment: Stability in human plasma assessed as compound remaining after 3 hrs; assay type: ADME, cell-free
[15] = target: T1, Glucose-6-phosphate 1-dehydrogenase (Plasmodium falciparum, UniProt Q25856); experiment: Inhibition of Plasmodium falciparum glucose-6-phosphate dehydrogenase after 45 mins by orthogonal assay
T1 sequence (Q25856 whole entry): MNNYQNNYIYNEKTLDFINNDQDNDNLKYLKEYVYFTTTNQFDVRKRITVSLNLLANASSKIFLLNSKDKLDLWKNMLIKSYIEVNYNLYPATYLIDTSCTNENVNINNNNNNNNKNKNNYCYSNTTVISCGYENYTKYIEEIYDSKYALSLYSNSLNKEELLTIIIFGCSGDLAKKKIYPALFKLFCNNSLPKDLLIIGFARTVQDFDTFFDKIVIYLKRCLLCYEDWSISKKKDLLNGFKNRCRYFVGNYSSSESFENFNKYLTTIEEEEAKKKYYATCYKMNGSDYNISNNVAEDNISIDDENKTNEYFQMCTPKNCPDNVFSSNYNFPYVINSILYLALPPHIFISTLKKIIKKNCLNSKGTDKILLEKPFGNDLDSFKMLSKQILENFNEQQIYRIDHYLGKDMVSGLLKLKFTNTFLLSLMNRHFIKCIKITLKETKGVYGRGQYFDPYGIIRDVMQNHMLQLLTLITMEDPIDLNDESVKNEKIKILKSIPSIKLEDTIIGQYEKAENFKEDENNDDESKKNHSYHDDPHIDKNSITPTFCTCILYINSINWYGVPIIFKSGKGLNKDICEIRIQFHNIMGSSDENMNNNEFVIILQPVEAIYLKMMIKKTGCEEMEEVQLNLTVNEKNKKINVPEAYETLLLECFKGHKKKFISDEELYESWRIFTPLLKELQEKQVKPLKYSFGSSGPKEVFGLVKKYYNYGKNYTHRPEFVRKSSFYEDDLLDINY
In short: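 Direct NADPH read without coupling: PfGluPho (0.4 μg/mL enzyme solution) in 50 mM Tris pH 7.5, 0.005% Tween 20, 1 mg/mL BSA; substrate 40 μM G6P, 6 μM NADP+, 6.6 mM MgCl2.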

[16] = Aqueous solubility in pION's buffer at pH 7.4; assay type: physicochemical
Plasma [17] = experiment: Plasma protein binding in mouse at 1 uM; assay type: ADME, cell-free
Hepatocyte = experiment: Toxicity against Fa2N-4 immortalized human hepatocytes; assay type: cell-based; conditions: read-out: LC50 (the source's name)
[18] = Aqueous solubility in pION's buffer at pH 5; assay type: physicochemical
[19] = Permeability of the compound at donor pH 7.4 by PAMPA; assay type: ADME
Plasmodium falciparum [20] = experiment: Mixed type inhibition of Plasmodium falciparum glucose-6-phosphate dehydrogenase-6-phosphogluconolactonase using NADP+ as substrate by Lineweaver-Burk plot analysis; in short: as §3
Plasmodium falciparum [21] = experiment: Antimalarial activity against chloroquine-resistant Plasmodium falciparum Dd2 cells assessed as Plasmodium falciparum growth inhibition after 72 hrs by isotopic drug sensitivity assay; assay type: functional, organism-based; conditions: Dd2, 72 h; in short: as §2
[22] = target: T1, Glucose-6-phosphate 1-dehydrogenase; experiment: Inhibition of Plasmodium falciparum glucose-6-phosphate dehydrogenase after 2 hrs by resazurin/diaphorasecoupled assay
[23] = Aqueous solubility in pION's buffer at pH 6.2; assay type: physicochemical
Plasma [24] = experiment: Stability in mouse plasma assessed as compound remaining after 3 hrs; assay type: ADME, cell-free

Q: With `C=C(CC)C(=O)c1ccc(OCC(=O)O)c(Cl)c1Cl` [ETHACRYNIC ACID] as the molecule, how does the Drug metabolism [1] read?
A: Active

Q: And the Stability [2]?
A: Stable

Q: And the degraded at 24 h [3]?
A: 97%

Q: Which permeability [4] does the source give for `CCN1CCC[C@@H]1CNC(=O)c1ccc2c(c1)NC(=O)/C(=C/c1ccccc1F)S2` here?
A: 29 ×10⁻⁶ cm/s

Q: And the solubility [5]?
A: 166 µM (≈ 70.6 µg/mL)

Q: And the PPB (Plasma [6])?
A: 98.34%

Q: What about the IC50 [7] of the same molecule?
A: > 80000 nM

Q: And the IC50 (Plasmodium falciparum [8])?
A: 2340 nM

Q: And the permeability [9]?
A: 233 ×10⁻⁶ cm/s

Q: And the inhibition (Plasmodium falciparum [10])?
A: Active

Q: And the Stability (Liver microsomes)?
A: 60.53%

Q: What about the Stability (Liver) of the same molecule?
A: 37.57%

Q: And the permeability [11]?
A: 737 ×10⁻⁶ cm/s

Q: What about the PPB (Plasma [12]) of the same molecule?
A: 97.98%

Q: What about the PPB (Plasma [13]) of the same molecule?
A: 98.39%

Q: And the Stability (Plasma [14])?
A: 90.98%

Q: What about the IC50 [15] of the same molecule?
A: 1900 nM

Q: What about the solubility [16] of the same molecule?
A: 69 µM (≈ 29.4 µg/mL)

Q: What about the PPB (Plasma [17]) of the same molecule?
A: 98.95%

Q: And the CC50 (Hepatocyte)?
A: > 50000 nM

Q: What about the solubility [18] of the same molecule?
A: > 296 µM

Q: And the permeability [19]?
A: 806 ×10⁻⁶ cm/s

Q: What about the inhibition (Plasmodium falciparum [20]) of the same molecule?
A: Active

Q: What about the IC50 (Plasmodium falciparum [21]) of the same molecule?
A: 3710 nM

Q: And the IC50 [22]?
A: 900 nM

Q: What about the solubility [23] of the same molecule?
A: > 296 µM

Q: And the Stability (Plasma [24])?
A: 80.84%
